Data as given in ChEMBL document CHEMBL3751796, “Structure-Based Discovery of Novel Cyclophilin A Inhibitors for the Treatment of Hepatitis C Virus Infections” (J Med Chem, 2015).
Calls of active or inactive are those of the source.

Legend:
Mus musculus [1] = species: Mus musculus; test: Activation of calcium-dependent calcineurin phosphatase activity in ionomycin-stimulated BALB/c mouse splenocytes assessed as nuclear translocation of NFAT1 at 5 uM preincubated for 20 hrs followed by ionomycin stimulation measured after 4 hrs by DAPI staining based confocal microscopy
Outline: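 Splenocytes were pretreated 20 h, then stimulated with ionomycin 1 μg/mL for 4 h. Fixed in 3.7% formaldehyde, permeabilized with 0.5% Triton X-100, and incubated overnight at 4 °C with anti-NFAT1 (1:100, 3% BSA). Alexa 546 secondary 1:200 for 2 h, DAPI counterstain, then confocal imaging of NFAT1 localization.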

Hepatitis C virus [2] = test: Antiviral activity against HCV infected in human Huh7.5 cells assessed as inhibition of HCV-specific RNA by qRT-PCR method in presence of ribavirin; assay type: functional, organism-based; conditions: Hepacivirus hominis; Huh-7
[3] = molecular target: T1, Peptidyl-prolyl cis-trans isomerase A (Homo sapiens, UniProt P62937); test: Inhibition of Cyclophilin A peptidyl-prolyl cis-trans isomerase activity (unknown origin) using Succ-Ala-Leu-Pro-Phe-p-nitroaniline as substrate by enzyme kinetic analysis
Target sequence in this assay (P62937 whole entry): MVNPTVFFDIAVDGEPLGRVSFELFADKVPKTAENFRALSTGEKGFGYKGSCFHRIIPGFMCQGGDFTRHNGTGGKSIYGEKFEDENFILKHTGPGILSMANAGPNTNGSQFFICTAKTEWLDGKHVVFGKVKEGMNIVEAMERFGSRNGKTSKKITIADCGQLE

Hepatitis C virus [4] = test: Antiviral activity against HCV genotype 1b Con1 infected in human Huh7.5 cells assessed as upregulation of IFN-alpha expression incubated up to 96 hrs by ELISA; assay type: functional, organism-based; conditions: Hepacivirus hominis; isolate Con1; Huh-7
Outline: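 Con1b replicon cells, 2 × 10^6/well, treated with 2 μM for up to 4 days at 37 °C. Pooled culture media assayed for IL-8 and IFN-α by ELISA.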

Hepatitis C virus [5] = test: Antiviral activity against HCV genotype 1b Con1 infected in human Huh7.5 cells assessed as stimulation of STAT2 mRNA expression at 2 uM incubated up to 96 hrs by qRT-PCR method; assay type: functional, organism-based; conditions: Hepacivirus hominis, isolate Con1, Huh-7, TDE = time-dependent effect
Outline: (§1)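 mRNA measured by SYBR Green qRT-PCR using the 2^−ΔΔCT method, normalized to GAPDH and expressed as fold change vs controls.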

Hepatitis C virus [6] = test: Antiviral activity against HCV genotype 1b Con1 infected in human Huh7.5 cells assessed as stimulation of STAT2 expression at 2 uM incubated up to 96 hrs by Western blot analysis; assay type: functional, organism-based; conditions: Hepacivirus hominis, isolate Con1, Huh-7, TDE = time-dependent effect
[7] = molecular target: T1, Peptidyl-prolyl cis-trans isomerase A; test: Inhibition of human Cyclophilin A interaction with HCV genotype 1b Con1 NS5B in human Huh7.5 cells after 72 hrs by mammalian two-hybrid assay; assay type: cell-based; conditions: Huh-7
Target sequence in this assay (P62937 whole entry, looked up): as the sequence (P62937 whole entry) above

[8] = molecular target: T1, Peptidyl-prolyl cis-trans isomerase A; test: Inhibition of recombinant GST-tagged Cyclophilin A (unknown origin) interaction with HCV GST-tagged NS5A at 2 to 4 uM by GST pulldown assay
Target sequence in this assay (P62937 whole entry, looked up): as the sequence (P62937 whole entry) above

Hepatitis C virus [9] = test: Antiviral activity against HCV genotype 1b Con1 infected in human Huh7.5 cells assessed as inhibition of NS5B expression in total cell lysate at 2 uM by Western blot analysis; assay type: functional, organism-based; conditions: Hepacivirus hominis, isolate Con1, Huh-7
Outline: (§2)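 Con1b replicon cells treated with 2 μM. Total lysates, and a membrane fraction prepared by hypotonic buffer, dounce homogenization, 220g spin and then 68 000g for 1 h at 4 °C, analyzed by Western blot for NS5A and NS5B.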

Hepatitis C virus [10] = test: Antiviral activity against HCV genotype 1b Con1 infected in human Huh7.5 cells assessed as stimulation of STAT1 expression at 2 uM incubated up to 96 hrs by Western blot analysis; assay type: functional, organism-based; conditions: Hepacivirus hominis, isolate Con1, Huh-7, TDE = time-dependent effect
Hepatitis C virus [11] = test: Antiviral activity against HCV genotype 1b Con1 infected in human Huh7.5 cells assessed as stimulation of IRF9 mRNA expression at 2 uM incubated up to 96 hrs by qRT-PCR method; assay type: functional, organism-based; conditions: Hepacivirus hominis, isolate Con1, Huh-7, TDE = time-dependent effect; outline: as §1
[12] = Cytotoxicity against HCV infected human Huh7.5 cells assessed as cell death by MTT assay in presence of ribavirin; assay type: cell-based; conditions: huh-7
Mus musculus [13] = species: Mus musculus; test: Activation of calcium-dependent calcineurin phosphatase activity in ionomycin-stimulated BALB/c mouse assessed as production of IL-2 at 1 to 10 uM after 24 hrs by ELISA
Outline: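 Mouse spleen cells, 2 × 10^6/well, stimulated with ionomycin 1 μg/mL and treated with a dose series for 24 h at 37 °C. Media from triplicate wells pooled. IL-2 measured by ELISA and calculated from IL-2 standards.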

Hepatitis C virus [14] = test: Antiviral activity against HCV genotype 1b Con1 infected in human Huh7.5 cells expressing GFP-fused NS5A measured 72 hrs post infection by hoechst 33342 staining based confocal microscopy; assay type: functional, organism-based, Hepacivirus hominis; conditions: isolate Con1, Huh-7, 72 h
Outline: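 Huh7 replicon cells expressing NS5A-GFP seeded at 2 × 10^3/well and left overnight, then given serially diluted compound. At 72 h, fixed in 2% PFA and nuclei stained with Hoechst 33342 (10 μg/mL). Automated confocal imaging: GFP-positive cells give activity, nuclei counts give cytotoxicity. EC50/CC50 from nonlinear regression.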

Hepatitis C virus [15] = test: Antiviral activity against HCV genotype 1b Con1 infected in human Huh7.5 cells assessed as stimulation of ISG15 mRNA expression at 2 uM incubated up to 96 hrs by qRT-PCR method; assay type: functional, organism-based; conditions: Hepacivirus hominis, isolate Con1, Huh-7, TDE = time-dependent effect; outline: as §1
[16] = molecular target: T2, Peptidyl-prolyl cis-trans isomerase B (Homo sapiens, UniProt P23284); test: Dissociation rate to Cyclophilin B (unknown origin) by surface plasmon resonance analysis
T2 sequence (P23284 whole entry): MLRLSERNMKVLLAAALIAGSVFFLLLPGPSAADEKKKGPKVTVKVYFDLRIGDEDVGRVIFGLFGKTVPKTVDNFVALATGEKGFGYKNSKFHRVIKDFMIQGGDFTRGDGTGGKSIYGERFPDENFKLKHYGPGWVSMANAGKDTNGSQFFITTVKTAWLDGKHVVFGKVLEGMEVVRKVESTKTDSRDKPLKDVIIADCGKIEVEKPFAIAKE

Hepatitis C virus [17] = test: Antiviral activity against HCV genotype 1b Con1 infected in human Huh7.5 cells assessed as inhibition of NS5B expression at 2 uM by DAPI staining based confocal microscopy; assay type: functional, organism-based; conditions: Hepacivirus hominis, isolate Con1, Huh-7
Outline: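 Con1b replicon cells treated at 2 μM. Stained with Alexa red anti-NS5A and Alexa green anti-NS5B antibodies plus DAPI, then imaged by confocal microscopy for colocalization. Images representative of at least three experiments.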

[18] = molecular target: T2, Peptidyl-prolyl cis-trans isomerase B
Hepatitis C virus [19] = test: Antiviral activity against HCV infected in human Huh7.5 cells assessed as inhibition of HCV-specific RNA by qRT-PCR method in presence of telaprevir; assay type: functional, organism-based; conditions: Hepacivirus hominis; Huh-7
Mus musculus [20] = test: Toxicity in NOD/SCID mouse assessed as body weight change at 50 mg/kg, ip measured up to 14 days; assay type: organism-based; conditions: in vivo, 336 h
Hepatitis C virus [21] = test: Antiviral activity against HCV genotype 1b Con1 infected in human Huh7 cells xenografted in immunodeficient NOD/SCID mouse assessed as inhibition of NS5B expression in liver at 50 mg/kg, ip up to 14 days by Western blot analysis; assay type: functional, organism-based; conditions: Hepacivirus hominis, isolate Con1, Huh-7
[22] = molecular target: T1, Peptidyl-prolyl cis-trans isomerase A; test: Inhibition of recombinant GST-tagged Cyclophilin A (unknown origin) interaction with HCV GST-tagged NS5B at 2 to 4 uM by GST pulldown assay
Target sequence in this assay (P62937 whole entry, looked up): as the sequence (P62937 whole entry) above

[23] = molecular target: T1, Peptidyl-prolyl cis-trans isomerase A; test: Inhibition of human Cyclophilin A interaction with HCV genotype 1b Con1 NS5A in human Huh7.5 cells at 2 uM by co-immunoprecipitation assay; assay type: cell-based; conditions: Huh-7
Target sequence in this assay (P62937 whole entry, looked up): as the sequence (P62937 whole entry) above

Hepatitis C virus [24] = test: Antiviral activity against HCV genotype 1b Con1 infected in human Huh7.5 cells assessed as inhibition of NS5A expression in total cell lysate at 2 uM by Western blot analysis; assay type: functional, organism-based; conditions: Hepacivirus hominis, isolate Con1, Huh-7; outline: as §2
Hepatitis C virus [25] = test: Antiviral activity against HCV genotype 1b Con1 infected in human Huh7.5 cells assessed as inhibition of NS5A expression in membrane fractions at 2 uM by Western blot analysis; assay type: functional, organism-based; conditions: Hepacivirus hominis, isolate Con1, Huh-7; outline: as §2

COc1cc(C(C(=O)NC2CCCCC2)N(C(=O)Cc2c[nH]c3ccccc23)c2ccc(C(C)C)cc2)cc(OC)c1OC (stereo not given)
Non-toxic: Activity [12] | Activity (Mus musculus [20])
5.5 nM: IC50 [3]
active: Activity (Mus musculus [1]) | inhibition (Hepatitis C virus [2]) | Activity (Hepatitis C virus [4]) | Activity (Hepatitis C virus [5]) tde | Activity (Hepatitis C virus [6]) tde | inhibition [7] | inhibition [8] | inhibition (Hepatitis C virus [9]) | Activity (Hepatitis C virus [10]) tde | Activity (Hepatitis C virus [11]) tde | Activity (Mus musculus [13]) | Activity (Hepatitis C virus [15]) tde | inhibition (Hepatitis C virus [17]) | inhibition (Hepatitis C virus [19]) | inhibition (Hepatitis C virus [21]) | inhibition [22] | inhibition [23] | inhibition (Hepatitis C virus [24]) | inhibition (Hepatitis C virus [25])
730 nM: EC50 (Hepatitis C virus [14])
8.25 ×10⁻⁴ /s: koff [16]
2100 nM: Kd [18]
